According to ChEMBL document CHEMBL1268892, “Antidotes to anthrax lethal factor intoxication. Part 1: Discovery of potent lethal factor inhibitors with in vivo efficacy” (Bioorg Med Chem Lett, 2010):
Activity calls are given as the source filed them. The rule behind the calls is not given here.

Columns and labels:
Lethal factor = molecular target: T1, Lethal factor (Bacillus anthracis, UniProt P15917); experiment: Inhibition of Bacillus anthracis lethal factor assessed as proteolysis using MCA-KKVYPYPME-Dap(Dnp)-NH2 peptide substrate by FRET assay
T1 sequence (P15917 whole entry): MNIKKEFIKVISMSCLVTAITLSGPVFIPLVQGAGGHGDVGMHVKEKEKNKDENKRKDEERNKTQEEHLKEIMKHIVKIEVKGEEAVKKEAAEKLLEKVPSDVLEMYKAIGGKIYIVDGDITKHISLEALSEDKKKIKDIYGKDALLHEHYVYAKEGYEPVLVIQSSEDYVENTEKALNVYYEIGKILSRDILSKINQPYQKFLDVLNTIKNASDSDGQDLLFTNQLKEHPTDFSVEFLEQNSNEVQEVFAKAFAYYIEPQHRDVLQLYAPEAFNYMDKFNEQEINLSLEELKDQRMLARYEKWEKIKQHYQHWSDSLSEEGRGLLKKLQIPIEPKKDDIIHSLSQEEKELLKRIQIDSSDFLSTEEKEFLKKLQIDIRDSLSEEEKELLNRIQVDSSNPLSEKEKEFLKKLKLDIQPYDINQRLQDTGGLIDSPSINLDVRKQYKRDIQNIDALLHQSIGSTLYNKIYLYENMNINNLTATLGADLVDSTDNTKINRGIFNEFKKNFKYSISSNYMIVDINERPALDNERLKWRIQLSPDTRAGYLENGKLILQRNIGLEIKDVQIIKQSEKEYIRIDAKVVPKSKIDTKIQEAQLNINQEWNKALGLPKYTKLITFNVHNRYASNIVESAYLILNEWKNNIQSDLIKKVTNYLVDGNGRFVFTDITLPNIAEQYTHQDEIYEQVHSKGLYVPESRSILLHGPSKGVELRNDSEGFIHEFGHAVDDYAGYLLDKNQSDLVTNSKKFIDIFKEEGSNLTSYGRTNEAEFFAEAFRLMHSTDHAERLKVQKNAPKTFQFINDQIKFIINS
Summary of the method: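 Purified LF at 0.5 nM final with 40 μM peptide substrate in 20 mM HEPES pH 7.4, 0.1% Tween-20, 0.5 mg/mL BSA. The reaction was started by adding enzyme and incubated 4 h at 23°C to reach a steady-state rate. Cleavage was read as fluorescence increase (λex 324 nm, λem 395 nm). Ki was fitted to the tight-binding equation. Values are means of three experiments.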

[1] = Lipophilicity, log D of the compound at pH 7.4; assay type: physicochemical; conditions: buffer
[2] = Solubility of the compound in 50% DNSO/PBS; assay type: physicochemical; conditions: 50% DMSO/PBS
Rattus norvegicus [3] = experiment: Inhibition of lethal factor-induced toxicity in Fischer 344 rat assessed as increase in median survival time at 5 mg/kg, iv relative to control; assay type: functional, organism-based; design: dose 5 mg/kg
Rattus norvegicus [4] = experiment: Inhibition of lethal factor-induced toxicity in Fischer 344 rat assessed as increase in median survival time at 2.5 mg/kg, iv relative to control; assay type: functional, organism-based; design: dose 2.5 mg/kg

## Cc1cc(N[C@H](CCCCNCc2cccc(F)c2)C(=O)NO)cc(C)c1F
Lethal factor
  Ki: 0.85 nM
[1]
  logD: < 3
[2]
  solubility: > 5 µg/mL

## CO[C@H](C[C@H](CCN1CCN(Cc2ccccc2)CC1)C(=O)NO)c1ccc(F)cc1
Lethal factor
  Ki: 115 nM

## CO[C@H](C[C@H](CCN1CCCCC1)C(=O)NO)c1ccc(F)cc1
Lethal factor
  Ki: 230 nM

## Cc1cc(N[C@H](CCCCNCc2ccccc2F)C(=O)NO)cc(C)c1F
Lethal factor
  Ki: 0.69 nM
[1]
  logD: < 3
[2]
  solubility: > 5 µg/mL

## CO[C@H](C[C@H](CCN1CCN(CCc2ccccc2)CC1)C(=O)NO)c1ccc(F)cc1
Lethal factor
  Ki: 118 nM

## CO[C@H](C[C@H](CCN1CCN(c2ccccc2)CC1)C(=O)NO)c1ccc(F)cc1
Lethal factor
  Ki: 151 nM

## CO[C@H](C[C@H](CCN1CCCC(Cc2ccc(F)cc2)C1)C(=O)NO)c1ccc(F)cc1 (stereo partly specified)
Lethal factor
  Ki: 33 nM
[1]
  logD: < 3
[2]
  solubility: > 5 µg/mL

## COc1ccc(CNCCCC[C@@H](Nc2cc(C)c(F)c(C)c2)C(=O)NO)cc1
Lethal factor
  Ki: 0.44 nM
[1]
  logD: < 3
[2]
  solubility: > 5 µg/mL

## Cc1cc(N[C@H](CCCCNCc2ccc([N+](=O)[O-])cc2)C(=O)NO)cc(C)c1F
Lethal factor
  Ki: 0.3 nM
[1]
  logD: < 3
[2]
  solubility: > 5 µg/mL

## Cc1cc(N[C@H](CCCCNCc2ccc(C(F)(F)F)cc2)C(=O)NO)cc(C)c1F
Lethal factor
  Ki: 0.47 nM
[1]
  logD: < 3
[2]
  solubility: > 5 µg/mL

## CO[C@H](C[C@H](CCN1CCNCC1)C(=O)NO)c1ccc(F)cc1
Lethal factor
  Ki: 90 nM
[1]
  logD: < 3
[2]
  solubility: > 5 µg/mL

## Cc1ccc(CNCCCC[C@@H](Nc2cc(C)c(F)c(C)c2)C(=O)NO)cc1
Lethal factor
  Ki: 0.41 nM
[1]
  logD: < 3
[2]
  solubility: > 5 µg/mL

## CO[C@H](C[C@H](CCN(C)CCCc1ccccc1)C(=O)NO)c1ccc(F)cc1
Lethal factor
  Ki: 42 nM
[1]
  logD: < 3
[2]
  solubility: > 5 µg/mL

## CO[C@H](C[C@H](CCN(C)Cc1ccc(-c2ccc(F)c(C)c2)cc1)C(=O)NO)c1ccc(F)cc1
Lethal factor
  Ki: 135 nM

## Cc1cc(C(=O)NCCCC[C@@H](Nc2cc(C)c(F)c(C)c2)C(=O)NO)ccc1F
Lethal factor
  Ki: 7.3 nM
[1]
  logD: < 3
[2]
  solubility: > 5 µg/mL

## Cc1cc(S(=O)(=O)NCCCC[C@@H](Nc2cc(C)c(F)c(C)c2)C(=O)NO)ccc1F
Lethal factor
  Ki: 3.1 nM
[1]
  logD: < 3
[2]
  solubility: > 5 µg/mL

## Cc1cc(NC(=O)NCCCC[C@@H](Nc2cc(C)c(F)c(C)c2)C(=O)NO)ccc1F
Lethal factor
  Ki: 9.3 nM
[1]
  logD: < 3
[2]
  solubility: > 5 µg/mL

## Cc1cc(N[C@H](CCCCNCCc2ccc(F)cc2)C(=O)NO)cc(C)c1F
[1]
  logD: < 3
[2]
  solubility: > 5 µg/mL

## CO[C@H](C[C@H](CCN1CCCC1)C(=O)NO)c1ccc(F)cc1
Lethal factor
  Ki: 122 nM

## CO[C@H](C[C@H](CCN(C)CCCc1ccc(F)c(C)c1)C(=O)NO)c1ccc(F)cc1
[1]
  logD: < 3
[2]
  solubility: > 5 µg/mL

## Cc1cc(N[C@H](CCCCNCCCc2ccc(F)cc2)C(=O)NO)cc(C)c1F
Lethal factor
  Ki: 1.3 nM
[1]
  logD: < 3
[2]
  solubility: > 5 µg/mL

## Cc1cc(N[C@H](CCCCN)C(=O)NO)cc(C)c1F
Lethal factor
  Ki: 8.2 nM
[1]
  logD: < 3
[2]
  solubility: > 5 µg/mL

## Cc1cc(N[C@H](CCCCNCc2ccc(Cl)cc2)C(=O)NO)cc(C)c1F
Lethal factor
  Ki: 1.1 nM
[1]
  logD: < 3
[2]
  solubility: > 5 µg/mL

## CO[C@H](C[C@H](CCN(C)C)C(=O)NO)c1ccc(F)cc1
Lethal factor
  Ki: 96 nM
[1]
  logD: < 3
[2]
  solubility: > 5 µg/mL

## Cc1cc(N[C@H](CCCCNCc2ccc(F)cc2)C(=O)NO)cc(C)c1F
[1]
  logD: < 3
[2]
  solubility: > 5 µg/mL

## Cc1cc(N[C@H](CCCCNCc2ccc(C(C)(C)C)cc2)C(=O)NO)cc(C)c1F
Lethal factor
  Ki: 1.4 nM
[1]
  logD: < 3
[2]
  solubility: > 5 µg/mL

## CO[C@H](C[C@H](CCN1CCCC(CO)C1)C(=O)NO)c1ccc(F)cc1 (stereo partly specified)
Lethal factor
  Ki: 99 nM
[1]
  logD: < 3
[2]
  solubility: > 5 µg/mL

## CO[C@H](C[C@H](CCN1CCOCC1)C(=O)NO)c1ccc(F)cc1
Lethal factor
  Ki: 350 nM

## Cc1cc(CNCCCC[C@@H](Nc2cc(C)c(F)c(C)c2)C(=O)NO)ccc1F
Rattus norvegicus [3]
  inhibition: Active
[1]
  logD: < 3
Rattus norvegicus [4]
  inhibition: Active
[2]
  solubility: > 5 µg/mL
